# “And” between values parts separate entries of the source, which are not always exact repeats. Equal entries are not always repeated.
# Tested on: U2OS
# Experiment: Multiplex assay against U2OS
# Type: toxicity, cell-based
# Conditions: human
# Summary of the method: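 Imaging took place on a CQ1 microscope at 37°C and 5% CO2 once compound had been added to live cells stained at seeding with Hoechst33342, BioTracker Green Microtubule Cytoskeleton Dye, MitoTracker Red and Annexin V Alexa Fluor 680. CellPathfinder machine-learning gating classed cells as Hoechst high-intensity objects or normal cells, classed normal cells as having healthy, pyknosed or fragmented nuclei, and classed pyknosed cells as mitotic or apoptotic. Tubulin, mitochondrial-mass and membrane-permeability phenotypes are per cents of the healthy-nucleus cells.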
# [1] = 12 h, 1 µM, compound concentration 1 uM
# [2] = 12 h, 10 µM, compound concentration 10 uM
# [3] = 24 h, 1 µM, compound concentration 1 uM
# [4] = 24 h, 10 µM, compound concentration 10 uM
# [5] = 48 h, 1 µM, compound concentration 1 uM
# [6] = 48 h, 10 µM, compound concentration 10 uM
smiles,measurement,setting,value
O=c1ccc2ccc(OCCCCN3CCN(c4cccc5sccc45)CC3)cc2[nH]1 [BREXPIPRAZOLE],Population Apoptotic (%),[1],73% and 55%
same,Population Fragmented Nuclei (%),[1],23% and 16%
same,Population Healthy Nuclei (%),[1],62% and 69%
same,Population Hoechst High Intensity Objects (%),[1],6% and 2%
same,Population Membrane Permeable-Phenotype (%),[1],40% and 32%
same,Population Mitochondria Different-Phenotype (%),[1],19% and 24%
same,Population Mitotic Cells (%),[1],26% and 44%
same,Population Normal (%),[1],93% and 97%
same,Population Pyknosed Nuclei (%),[1],13% and 14%
same,Population Tubulin-Different-Phenotype (%),[1],36% and 30%
same,Total Cell Count,[1],178 and 126
same,Population Apoptotic (%),[2],86% and 82%
same,Population Fragmented Nuclei (%),[2],31% and 21%
same,Population Healthy Nuclei (%),[2],27% and 43%
same,Population Hoechst High Intensity Objects (%),[2],6% and 9%
same,Population Membrane Permeable-Phenotype (%),[2],57% and 53%
same,Population Mitochondria Different-Phenotype (%),[2],82% and 90%
same,Population Mitotic Cells (%),[2],13% and 17%
same,Population Normal (%),[2],93% and 90%
same,Population Pyknosed Nuclei (%),[2],41% and 35%
same,Population Tubulin-Different-Phenotype (%),[2],83% and 95%
same,Total Cell Count,[2],220 and 109
same,Population Apoptotic (%),[3],68% and 66%
same,Population Fragmented Nuclei (%),[3],26% and 12%
same,Population Healthy Nuclei (%),[3],55% and 67%
same,Population Hoechst High Intensity Objects (%),[3],3%
same,Population Membrane Permeable-Phenotype (%),[3],19% and 22%
same,Population Mitochondria Different-Phenotype (%),[3],22% and 28%
same,Population Mitotic Cells (%),[3],31% and 33%
same,Population Normal (%),[3],96%
same,Population Pyknosed Nuclei (%),[3],18% and 19%
same,Population Tubulin-Different-Phenotype (%),[3],18% and 16%
same,Total Cell Count,[3],181 and 128
same,Population Apoptotic (%),[4],93% and 91%
same,Population Fragmented Nuclei (%),[4],30% and 19%
same,Population Healthy Nuclei (%),[4],25% and 26%
same,Population Hoechst High Intensity Objects (%),[4],13% and 22%
same,Population Membrane Permeable-Phenotype (%),[4],47% and 56%
same,Population Mitochondria Different-Phenotype (%),[4],67% and 86%
same,Population Mitotic Cells (%),[4],6% and 8%
same,Population Normal (%),[4],86% and 77%
same,Population Pyknosed Nuclei (%),[4],44% and 54%
same,Population Tubulin-Different-Phenotype (%),[4],76% and 91%
same,Total Cell Count,[4],213 and 112
same,Population Apoptotic (%),[5],64% and 73%
same,Population Fragmented Nuclei (%),[5],21% and 22%
same,Population Healthy Nuclei (%),[5],61% and 56%
same,Population Hoechst High Intensity Objects (%),[5],4% and 2%
same,Population Mitochondria Different-Phenotype (%),[5],12% and 31%
same,Population Mitotic Cells (%),[5],35% and 26%
same,Population Normal (%),[5],95% and 97%
same,Population Pyknosed Nuclei (%),[5],16% and 21%
same,Population Tubulin-Different-Phenotype (%),[5],8% and 18%
same,Total Cell Count,[5],240 and 161
same,Population Apoptotic (%),[6],96% and 100%
same,Population Fragmented Nuclei (%),[6],45% and 29%
same,Population Healthy Nuclei (%),[6],12% and 14%
same,Population Hoechst High Intensity Objects (%),[6],26% and 32%
same,Population Membrane Permeable-Phenotype (%),[6],45% and 70%
same,Population Mitochondria Different-Phenotype (%),[6],30% and 90%
same,Population Mitotic Cells (%),[6],3% and 0%
same,Population Normal (%),[6],73% and 67%
same,Population Pyknosed Nuclei (%),[6],41% and 56%
same,Population Tubulin-Different-Phenotype (%),[6],40% and 90%
same,Total Cell Count,[6],215 and 105
CCC(=O)OCC(=O)[C@@]1(OC(=O)CC)[C@@H](C)C[C@H]2[C@@H]3CCC4=CC(=O)C=C[C@]4(C)[C@@]3(Cl)[C@@H](O)C[C@@]21C [BECLOMETHASONE DIPROPIONATE],Population Apoptotic (%),[1],84% and 71%
same,Population Fragmented Nuclei (%),[1],23% and 18%
same,Population Healthy Nuclei (%),[1],64% and 75%
same,Population Hoechst High Intensity Objects (%),[1],1% and 0%
same,Population Membrane Permeable-Phenotype (%),[1],11% and 13%
same,Population Mitochondria Different-Phenotype (%),[1],4% and 8%
same,Population Mitotic Cells (%),[1],15% and 28%
same,Population Normal (%),[1],98% and 99%
same,Population Pyknosed Nuclei (%),[1],12% and 6%
same,Population Tubulin-Different-Phenotype (%),[1],6% and 4%
same,Total Cell Count,[1],160 and 111
same,Population Apoptotic (%),[2],65% and 68%
same,Population Healthy Nuclei (%),[2],40% and 69%
same,Population Hoechst High Intensity Objects (%),[2],4%
same,Population Membrane Permeable-Phenotype (%),[2],67% and 48%
same,Population Mitochondria Different-Phenotype (%),[2],73% and 97%
same,Population Mitotic Cells (%),[2],34% and 31%
same,Population Normal (%),[2],95%
same,Population Pyknosed Nuclei (%),[2],17% and 18%
same,Population Tubulin-Different-Phenotype (%),[2],80% and 97%
same,Total Cell Count,[2],176 and 109
same,Population Apoptotic (%),[3],78% and 87%
same,Population Fragmented Nuclei (%),[3],21% and 15%
same,Population Healthy Nuclei (%),[3],67% and 71%
same,Population Hoechst High Intensity Objects (%),[3],2% and 0%
same,Population Membrane Permeable-Phenotype (%),[3],2% and 6%
same,Population Mitochondria Different-Phenotype (%),[3],4% and 5%
same,Population Mitotic Cells (%),[3],21% and 12%
same,Population Normal (%),[3],97% and 99%
same,Population Pyknosed Nuclei (%),[3],10% and 13%
same,Population Tubulin-Different-Phenotype (%),[3],1% and 3%
same,Total Cell Count,[3],217 and 123
same,Population Apoptotic (%),[4],74% and 64%
same,Population Fragmented Nuclei (%),[4],35% and 12%
same,Population Healthy Nuclei (%),[4],45% and 69%
same,Population Hoechst High Intensity Objects (%),[4],3% and 9%
same,Population Membrane Permeable-Phenotype (%),[4],40% and 43%
same,Population Mitochondria Different-Phenotype (%),[4],72% and 86%
same,Population Mitotic Cells (%),[4],25% and 35%
same,Population Normal (%),[4],96% and 90%
same,Population Pyknosed Nuclei (%),[4],18% and 17%
same,Population Tubulin-Different-Phenotype (%),[4],66% and 76%
same,Total Cell Count,[4],174 and 106
same,Population Apoptotic (%),[5],91% and 85%
same,Population Fragmented Nuclei (%),[5],22% and 10%
same,Population Healthy Nuclei (%),[5],68% and 75%
same,Population Hoechst High Intensity Objects (%),[5],2%
same,Population Membrane Permeable-Phenotype (%),[5],5% and 8%
same,Population Mitochondria Different-Phenotype (%),[5],2% and 5%
same,Population Mitotic Cells (%),[5],8% and 14%
same,Population Normal (%),[5],97%
same,Population Pyknosed Nuclei (%),[5],9% and 14%
same,Population Tubulin-Different-Phenotype (%),[5],2% and 3%
same,Total Cell Count,[5],268 and 152
same,Population Apoptotic (%),[6],80% and 70%
same,Population Fragmented Nuclei (%),[6],36% and 21%
same,Population Healthy Nuclei (%),[6],47% and 65%
same,Population Hoechst High Intensity Objects (%),[6],4% and 6%
same,Population Membrane Permeable-Phenotype (%),[6],20% and 16%
same,Population Mitochondria Different-Phenotype (%),[6],26% and 36%
same,Population Mitotic Cells (%),[6],20% and 29%
same,Population Normal (%),[6],95% and 93%
same,Population Pyknosed Nuclei (%),[6],15% and 13%
same,Population Tubulin-Different-Phenotype (%),[6],14% and 10%
same,Total Cell Count,[6],199 and 131
CC(C)C[C@H](NC(=O)c1cc2ccccc2s1)C(=O)N1CCN(C(=O)[C@H](CO)NS(=O)(=O)c2ccc(Cl)cc2Cl)CC1,Population Apoptotic (%),[1],71.76% and 81.82%
same,Population Fragmented Nuclei (%),[1],5.1% and 6.74%
same,Population Healthy Nuclei (%),[1],61.48% and 56.18%
same,Population Hoechst High Intensity Objects (%),[1],0%
same,Population Membrane Permeable-Phenotype (%),[1],5.39% and 4%
same,Population Mitotic Cells (%),[1],28.24% and 18.18%
same,Population Normal (%),[1],100%
same,Population Pyknosed Nuclei (%),[1],33.42% and 37.08%
same,Population Tubulin-Different-Phenotype (%),[1],4.56% and 4%
same,Population Apoptotic (%),[2],55.1% and 50.79%
same,Population Fragmented Nuclei (%),[2],2% and 2.9%
same,Population Healthy Nuclei (%),[2],65.33% and 51.45%
same,Population Hoechst High Intensity Objects (%),[2],0%
same,Population Membrane Permeable-Phenotype (%),[2],69.39% and 39.44%
same,Population Mitochondria Different-Phenotype (%),[2],30.61% and 87.32%
same,Population Mitotic Cells (%),[2],44.9% and 49.21%
same,Population Normal (%),[2],100%
same,Population Pyknosed Nuclei (%),[2],32.67% and 45.65%
same,Population Tubulin-Different-Phenotype (%),[2],98.47% and 95.77%
same,Total Cell Count,[2],300 and 138
same,Population Apoptotic (%),[3],71.76% and 90.91%
same,Population Fragmented Nuclei (%),[3],4.78% and 1.14%
same,Population Healthy Nuclei (%),[3],65.38% and 61.36%
same,Population Hoechst High Intensity Objects (%),[3],0%
same,Population Membrane Permeable-Phenotype (%),[3],4.18% and 5.56%
same,Population Normal (%),[3],100%
same,Population Pyknosed Nuclei (%),[3],29.84% and 37.5%
same,Population Tubulin-Different-Phenotype (%),[3],4.88% and 3.7%
same,Population Apoptotic (%),[4],65.59% and 62.96%
same,Population Fragmented Nuclei (%),[4],2.48% and 4.41%
same,Population Healthy Nuclei (%),[4],64.54% and 55.88%
same,Population Hoechst High Intensity Objects (%),[4],0%
same,Population Membrane Permeable-Phenotype (%),[4],34.07% and 32.89%
same,Population Mitochondria Different-Phenotype (%),[4],52.75% and 88.16%
same,Population Mitotic Cells (%),[4],34.41% and 37.04%
same,Population Normal (%),[4],100%
same,Population Pyknosed Nuclei (%),[4],32.98% and 39.71%
same,Population Tubulin-Different-Phenotype (%),[4],95.6% and 81.58%
same,Total Cell Count,[4],282 and 136
same,Population Apoptotic (%),[5],77.39% and 79.17%
same,Population Fragmented Nuclei (%),[5],3.97% and 6.03%
same,Population Healthy Nuclei (%),[5],79.75% and 73.28%
same,Population Hoechst High Intensity Objects (%),[5],0%
same,Population Membrane Permeable-Phenotype (%),[5],5.15% and 10.59%
same,Population Mitotic Cells (%),[5],22.61% and 20.83%
same,Population Normal (%),[5],100%
same,Population Pyknosed Nuclei (%),[5],16.29% and 20.69%
same,Population Tubulin-Different-Phenotype (%),[5],5.51% and 4.71%
same,Population Apoptotic (%),[6],78.7% and 70%
same,Population Fragmented Nuclei (%),[6],3.93% and 4.11%
same,Population Healthy Nuclei (%),[6],63.44% and 54.79%
same,Population Hoechst High Intensity Objects (%),[6],0%
same,Population Membrane Permeable-Phenotype (%),[6],29.05% and 32.5%
same,Population Mitochondria Different-Phenotype (%),[6],43.33% and 62.5%
same,Population Mitotic Cells (%),[6],21.3% and 30%
same,Population Normal (%),[6],100%
same,Population Pyknosed Nuclei (%),[6],32.63% and 41.1%
same,Population Tubulin-Different-Phenotype (%),[6],92.38% and 80%
same,Total Cell Count,[6],331 and 146
